The source made the active and inactive calls.
Key:
Type in all cases: functional
[1] = organism: Mus musculus; test: Stimulation of cytokine secretion in C57BL/6 mouse HMNCs assessed as increase in IL-17 secretion at 25 nM measured after 72 hrs by ELISA
[2] = organism: Mus musculus; test: Stimulation of cytokine secretion in C57BL/6 mouse HMNCs assessed as increase in IL-4 secretion at 25 nM measured after 72 hrs by ELISA
[3] = organism: Mus musculus; test: Stimulation of cytokine secretion in C57BL/6 mouse HMNCs assessed as increase in IL-2 secretion at 25 nM measured after 24 hrs by ELISA
Summary of the method: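 Mouse hepatic mononuclear cells were exposed to the α-GalCer analogues. IL-2 secretion was read 24 h after treatment. Results were expressed as relative activity, mean ± SEM, from n = 3 biological replicates.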

[4] = organism: Mus musculus; test: Stimulation of cytokine secretion in C57BL/6 mouse HMNCs assessed as increase in IFN gamma secretion at 25 nM measured after 72 hrs by ELISA
[5] = organism: Mus musculus; test: Stimulation of cytokine secretion in C57BL/6 mouse HMNCs assessed as increase in IL-17 secretion measured after 72 hrs by ELISA
[6] = organism: Mus musculus; test: Stimulation of cytokine secretion in C57BL/6 mouse HMNCs assessed as increase in IL-17 secretion at 5 to 125 nM measured after 72 hrs by ELISA
[7] = organism: Mus musculus; test: Antiinflammatory activity in C57BL/6 mouse HMNCs assessed as reduction in IL-17 secretion at 5 to 125 nM

Measured: Activity

CCCCCCCCCCCCCC[C@@H](O)[C@@H](O)[C@H](CO[C@H]1O[C@H](CO)[C@H](O)[C@H](O)[C@H]1O)NC(=O)CCCCCCCCCCCCOCCCCCCCCCOCC
active: [1] | [2] | [3] | [4] | [5] Dose-dependent effect

CCCCCCCCCCCCCC[C@@H](O)[C@@H](O)[C@H](CO[C@H]1O[C@H](CO)[C@H](O)[C@H](O)[C@H]1O)NC(=O)CCCCCCCCCCCOCCCCCCCCCOCCC
active: [1] | [2] | [3] | [4]

CCCCCCCCCCCCCC[C@@H](O)[C@@H](O)[C@H](CO[C@H]1O[C@H](CO)[C@H](O)[C@H](O)[C@H]1O)NC(=O)CCCCCCCCCCCCCCCCOCCCCOCCC
not listed: [5]
active: all other assays above

CCCCCCCCCCCCCCCCCCCCCCCCCC(=O)N[C@@H](CO[C@H]1O[C@H](CO)[C@H](O)[C@H](O)[C@H]1O)[C@H](O)[C@H](O)CCCCCCCCCCCCCC
active: [2] | [4]

CCCCCCCCCCCCCC[C@@H](O)[C@@H](O)[C@H](CO[C@H]1O[C@H](CO)[C@H](O)[C@H](O)[C@H]1O)NC(=O)CCCCCCCCCCCCCCOCCCCCCCOCC
active: [1] | [2] | [3] | [4]

CCCCCCCCCCCCCC[C@@H](O)[C@@H](O)[C@H](CO[C@H]1O[C@H](CO)[C@H](O)[C@H](O)[C@H]1O)NC(=O)CCCCCCCCCCCOCCCCCCCCCCOCC
active: [1] | [2] | [3] | [4] | [5] Dose-dependent effect

CCCCCCCCCCCCCC[C@@H](O)[C@@H](O)[C@H](CO[C@H]1O[C@H](CO)[C@H](O)[C@H](O)[C@H]1O)NC(=O)CCCCCCCCCCCCOCCCCCCCCOCCC
active: [1] | [2] | [3] | [4]

CCCCCCCCCCCCCC[C@@H](O)[C@@H](O)[C@H](CO[C@H]1O[C@H](CO)[C@H](O)[C@H](O)[C@H]1O)NC(=O)CCCCCCCCCCCCCCCCOCCCCCOCC
active: [1] | [2] | [3] | [4]

CCCCCCCCCCCCCC[C@@H](O)[C@@H](O)[C@H](CO[C@H]1O[C@H](CO)[C@H](O)[C@H](O)[C@H]1O)NC(=O)CCCCCCCCCCCCCCOCCCCCCOCCC
active: [1] | [2] | [3] | [4]
